Source: PubChem BioAssay
In the library only some 4.7% were active in any assay of this set; here they are far more common.
RGS4 inh: human RGS4 inhibition; P49798; HEK293 M3R/RGS4 inducible, Fluo-4 calcium flux; hits give high values; triggered by carbachol at its EC20; B-score at 10 µM; 310,000 compounds, 0.45% hits;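 active = B-score, a plate-corrected calcium signal, over three deviations above library mean, with baseline fluorescence within five deviations of library mean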;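 note: RGS4 expression induced by doxycycline in cells with stable M3 receptor; B-score is computed from the integrated fluorescence ratio over baseline after carbachol; higher B-score means a larger calcium signal and so more RGS4 inhibition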
Target sequence (P49798 whole entry, looked up): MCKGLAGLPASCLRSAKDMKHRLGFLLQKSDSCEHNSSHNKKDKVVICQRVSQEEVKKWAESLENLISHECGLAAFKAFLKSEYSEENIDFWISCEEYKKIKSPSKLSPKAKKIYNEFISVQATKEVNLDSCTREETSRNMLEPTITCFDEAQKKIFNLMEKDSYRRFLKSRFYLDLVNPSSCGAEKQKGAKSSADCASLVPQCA
RGS4 act: RGS4 potentiation or activation; HEK293 M3R/inducible RGS4, carbachol calcium flux Fluo4; hits give low values; B-score at 10 µM; 310,000 compounds, 0.92% hits; AID 463111;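 active = B-score of the integrated calcium signal more than 4 SD below the library mean, with starting fluorescence not abnormally high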;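 note: negative B-score means reduced calcium response which marks RGS4 activation or potentiation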
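Assay system: HEK293 FlpIn-TREx cells, stable M3R, doxycycline-inducible RGS4 / Probe or stimulus: carbachol, ECmax concentration / Times: overnight RGS4 induction, 30 min dye load 37 °C, 20 min compound RT / Signal: kinetic calcium fluorescence imaging with Fluo4-AM dye, 2 µM / Measure: Agonist-evoked peak-minus-minimum fluorescence over baseline, integrated ratio, B score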
KCC2 mod: modulates chloride dependent transport by human KCC2; B-score of Tl+ flux slope (higher = more flux/activation; lower = inhibition) at 10 µM; 190,000 compounds, 2.2% hits; AID 1456; KCC2 cells, thallium flux FluoZin-2 fluorescence;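 active = thallium flux slope and its plate-corrected score both differing from the plate sample mean at a set confidence after two filtering rounds, in either direction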;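 note: slope of fluorescence scaled to starting intensity during 10 to 20 s after thallium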
MrgX1 antagonist: antagonists of human MrgX1 receptor | 310,000 compounds, 1.3% hits | Q96LB2 | AID 588676 | B-score at 10 µM | MRGX1-HEK293 calcium flux, Fluo-4, BAM8-22 antagonism; hits give low values;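 active = calcium-response B-score plate-corrected more than 3 library SD below zero, starting fluorescence within 5 deviations, no agonist response on first addition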;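 note: peak minus trough fluorescence over baseline after final BAM8-22 challenge near maximal dose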
Target sequence (Q96LB2 whole entry, looked up): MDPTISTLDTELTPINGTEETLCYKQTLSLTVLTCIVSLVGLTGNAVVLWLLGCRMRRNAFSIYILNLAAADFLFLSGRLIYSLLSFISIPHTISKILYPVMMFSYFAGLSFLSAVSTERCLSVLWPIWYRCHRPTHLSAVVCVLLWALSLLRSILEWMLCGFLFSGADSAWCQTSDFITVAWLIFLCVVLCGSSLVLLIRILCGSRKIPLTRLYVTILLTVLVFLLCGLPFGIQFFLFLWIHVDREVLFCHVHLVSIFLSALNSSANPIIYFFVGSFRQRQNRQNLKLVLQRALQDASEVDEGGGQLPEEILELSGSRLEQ
MrgX1 agonist: human MrgX1 receptor agonism, primary screen; Q96LB2; MrgX1-HEK293 cells, Fluo-4 calcium fluorescence, agonist mode; hits give high values; B-score at 10 µM; 310,000 compounds, 0.44% hits; AID 588627;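 active = calcium response B-score plate-corrected fluorescence ratio at least 3 library SD, with starting fluorescence B-score inside 5 SD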
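Material: MrgX1-expressing HEK293 cells; input: 15,000 cells per well; doses: test compound given as first of three sequential additions; schedule: overnight plating before 1 h dye loading; technique: Fluo-4 NW calcium-flux fluorescence, kinetic read; evaluation: baseline-normalised fluorescence change ratio, B-scored; control set: plate-wise positive and negative controls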
MrgX1 PAM: allosterically activates human MrgX1 receptor signaling; Q96LB2; MrgX1-HEK293, Fluo-4 calcium flux, FDSS; hits give high values; B-score at 10 µM; 310,000 compounds, 0.63% hits; AID 588675;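 active = plate-corrected calcium response at least 3 library SD above typical, normal starting fluorescence, not activating the receptor alone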;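 note: compound read alongside a low EC10 to EC30 dose of BAM8-22 agonist; peak minus trough fluorescence over baseline measured at the second addition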
RGS4 act valid: confirmation of RGS4 activators; shares compounds with RGS4 act; HEK293 M3R/RGS4 inducible, carbachol calcium flux Fluo4; inhibition, % at 10 µM; 1,100 compounds, 89% hits; AID 602282;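 active = inhibition above 3 SD of the buffer control wells, cut at about 41% in these data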;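 note: signal is the integrated peak-minus-minimum Fluo4 fluorescence over baseline ratio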
RGS4 act ctr: activity in cells without induced RGS4 expression; inhibition, % at 10 µM; HEK293 M3R non-induced RGS4, Fluo4 calcium flux; after carbachol challenge at its EC90; shares compounds with RGS4 act; 1,100 compounds, 82% hits; AID 602283;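 active = inhibition exceeding 3 SD of buffer-only control wells, cut at about 26% in these data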;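 note: percent drop in integrated peak-minus-baseline over baseline Fluo4 ratio after carbachol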
MrgX1 allo conf: human MrgX1 positive allosteric modulation, re-confirmation; shares compounds with MrgX1 PAM; MrgX1-HEK293, Fluo-4 calcium fluorescence, FDSS; activation (ratio percentage), % at 10 µM; 1,200 compounds, 13% hits; AID 602413;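 active = ratio at least 3 SD above the weak peptide control, stable starting fluorescence, no direct agonism earlier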;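 note: compound followed by low BAM8-22 agonist challenge near EC20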
HEK293 Ca flux: MrgX1 antagonist counter-screen hit in parental HEK293 cells; shares compounds with MrgX1 antagonist; Fluo-4 calcium fluorescence, FDSS; fluorescence ratio F(max-min)/F0 at 10 µM; 4,000 compounds, 2% hits; AID 624111;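 active = duplicate-averaged calcium fluorescence ratio at least three times the standard deviation of buffer wells, a nonspecific response in parental cells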
HEK293 Ca counter: activity in parental HEK293 cells without MrgX1. 4,000 compounds, 0.4% hits. parental HEK293 calcium flux, Fluo-4 fluorescence ratio; hits give high values. fluorescence ratio F(max-min)/F0 at 10 µM. shares compounds with MrgX1 antagonist;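 active = calcium fluorescence ratio, averaged over duplicates, at least 3 SD of the buffer-well ratio, meaning a nonspecific response in receptor-free cells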;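 note: untransfected parental HEK293 lacking MrgX1 used as counterscreen for MrgX1 allosteric activators; fluorescence change taken during the second addition on a kinetic imager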
HEK293 Ca cntr2: counter-screen for MrgX1 activators: effect in parental HEK293 cells; shares compounds with MrgX1 antagonist; Fluo-4 calcium fluorescence (FDSS); hits give high values; fluorescence ratio F(max-min)/F0 at 10 µM; 4,000 compounds, 8.7% hits; AID 624115;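 active = calcium fluorescence ratio at least three times the spread of buffer wells, meaning a non-specific response in parental cells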
The depositor's hits bear a star; i = inactive; x = not tested or not shown.

SMILES | RGS4 inh | RGS4 act | KCC2 mod | MrgX1 antagonist | MrgX1 agonist | MrgX1 PAM | RGS4 act valid | RGS4 act ctr | others
CN(C)C/C=C/C(O)(c1ccccc1)c1ccccc1 | i | -9.3* | -0.99 | i | i | i | 93* | 75*
Cc1cc(=O)n(C(NC(=O)c2ccccc2)C(=O)c2ccccc2)cn1 (configuration not stated) | i | -9.2* | -1.4 | i | i | i | 0 | 0
Cc1cc2oc(=O)cc(Cn3ccnc3)c2cc1Cl | i | i | x | i | i | i | x | x
COc1ccc(N(CC(=O)NCCSc2ccc(C)cc2)S(=O)(=O)c2ccccc2)c(OC)c1 | i | -12* | x | i | i | i | 73* | 0
COC(=O)c1cc(OC)c(OC)cc1NC(=S)NC(=O)c1ccco1 | i | i | x | i | i | i | x | x
COc1cccc(NC(=O)CN(C)C(=O)c2cc(-c3ccc(F)cc3)nc3ccccc23)c1 | i | -7.6* | x | i | i | i | 86* | 64*
O=C(c1ccc2c(=O)n3c(nc2c1)CCCCC3)N1CCN(C(c2ccccc2)c2ccccc2)CC1 | i | -7.7* | -0.69 | i | i | i | 93* | 92*
Cc1nc2ccc(Br)cc2c2c1CC(CBr)O2 (configuration not stated) | i | -8.1* | x | i | i | i | 64* | 84*
O=C(NC1CCN(Cc2ccccc2)CC1)C1COc2ccccc2O1 (configuration not stated) | i | -8.5* | -0.18 | i | i | i | 92* | 87*
OC(CCN1CCOCC1)(c1ccc(Cl)cc1)C1CCCCC1 (configuration not stated) | i | -9.8* | -1.4 | i | i | 6.8* | 93* | 94* | MrgX1 allo conf=i;HEK293 Ca flux=i;HEK293 Ca counter=i;HEK293 Ca cntr2=i
Cc1cc2cc(CCNC(=O)c3ccc(C)c([N+](=O)[O-])c3)c(=O)[nH]c2cc1C | i | i | -0.79 | i | i | i | x | x
CCn1c(SCC(N)=O)nnc1-c1ccco1 | i | i | 0.85 | i | i | i | x | x
CC(=O)c1ccc(N2CCN(CC(O)COC(c3ccccc3)c3ccccc3C)CC2)cc1 (configuration not stated) | i | -11* | x | i | i | i | 94* | 83*
CCC(C)Nc1nc(OC(C(F)(F)F)C(F)(F)F)nc(OC(C(F)(F)F)C(F)(F)F)n1 (configuration not stated) | i | -7.9* | -0.98 | i | i | i | 90* | 53*
CC(C)(C)c1cc(C(=O)NCc2cc(F)cc3c2OCOC3)n(Cc2ccccc2)n1 | i | -8.4* | -0.9 | i | i | i | 92* | 56*
COC(=O)/C(=C/c1ccco1)NC(=O)c1ccco1 | i | i | -0.046 | i | i | i | x | x
COc1ccc(S(=O)(=O)NCCCn2ccnc2)cc1Cl | i | i | x | i | i | i | x | x
COc1ccc(CNC(=O)CSCc2cnn(-c3ccccc3)c2-n2cccc2)cc1 | i | i | -2.6 | i | i | i | x | x
CCOC(=O)c1c(NC(=O)/C=C\C(=O)O)sc(C)c1-c1ccccc1 | i | i | 0.0075 | i | i | i | x | x
O=[N+]([O-])c1cccc(-c2ccc(/C=N/Nc3nc(N4CCCCC4)nc(N4CCCCC4)n3)o2)c1 | i | -13* | -1.8 | i | i | i | 81* | 84*
COc1ccc(C(=O)Nc2cccc(-c3nnc(-c4ccco4)o3)c2)cc1 | i | -9.6* | x | i | i | i | 88* | 48*
Cc1cc(CNC(=O)c2ccc3oc(C(C)C)nc3c2)nn1C | i | i | x | i | i | i | x | x
COc1ccc(OC)c(/C=N/NC(=O)CCN2CCN(C(c3ccccc3)c3ccccc3)CC2)c1 | i | -11* | -1.2 | i | i | i | 92* | 94*
CC(=O)c1ccc[n+](CC(=O)NC(C)c2ccccc2)c1 (configuration not stated) | i | i | x | i | i | i | x | x
COc1ccccc1CNC(=O)CCNS(=O)(=O)c1cc(Br)cnc1N | i | i | x | i | i | i | x | x
SMILES | RGS4 inh | RGS4 act | KCC2 mod | MrgX1 antagonist | MrgX1 agonist | MrgX1 PAM | RGS4 act valid | RGS4 act ctr | others
Cc1ccccc1Cc1c(C)nc2nc(SCC(=O)NCCCN3CCCC3)nn2c1C | i | -8.7* | x | i | i | i | 72* | 37*
COC(=O)c1ccc(OC)c(CSc2nnc(-c3ccc(C(C)(C)C)cc3)o2)c1 | i | -7.9* | 0.41 | i | i | i | 58* | 84*
O=C(CC12CC3CC(CC(C3)C1)C2)NC(Cc1ccccc1)C(=O)O (configuration not stated) | i | i | 1.4 | i | i | i | x | x
Oc1ccccc1Nc1nc(NCc2ccccc2)c2ccccc2n1 | i | i | -0.15 | i | i | i | x | x
CN1CCN(C2=Cc3cc(Cl)ccc3Sc3cc(F)ccc32)CC1 | i | -8* | x | i | i | i | 92* | 91*
O=C(NCc1ccccc1)c1ccc(C2SCC(=O)N2Cc2ccccc2)cc1 (configuration not stated) | i | -7.9* | -0.021 | i | i | i | 88* | 55*
CC(C)(C)C#CCn1c(/C=[N+](\[O-])C2CCCCC2)nc2ccccc21 | i | i | x | i | i | i | x | x
OC(C#CCCN1CCCCC1)(c1ccccc1)C1CCCCC1 (configuration not stated) | i | -9* | 0.52 | i | i | i | 92* | 96*
